Assay results reported in ChEMBL document CHEMBL1123134, “Diterpenoid sweeteners. Synthesis and sensory evaluation of stevioside analogues with improved organoleptic properties” (1985).

Key:
Format in all cases: functional
Homo sapiens [1] = species on record: Homo sapiens; experiment: Sensory evaluation was done for sweetness at a concentration of 650 p.p.m. against sample intensity relative to 10% sucrose.
Outline: (§1)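 Sweetness tasted in solutions held near pH ~7, so carboxylic acids are ionized. Potency is reported two ways: on a weight basis (Pw) and on a molar basis (Pm).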

Homo sapiens [2] = species on record: Homo sapiens; experiment: Sensory evaluation was done at a concentration of 650 p.p.m. against property of sweetness.
Outline: (§2)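 Aqueous sample solutions were tasted at about pH 7, so carboxylic acids were in ionized form.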

Homo sapiens [3] = species on record: Homo sapiens; experiment: Sensory evaluation was done for sweetness at a concentration of 650 p.p.m. against compound potency calculated on a molar basis.; outline: as §1
Homo sapiens [4] = species on record: Homo sapiens; experiment: Sensory evaluation was done for sweetness at a concentration of 650 p.p.m. against compound potency calculated on weight basis.; outline: as §1
Homo sapiens [5] = species on record: Homo sapiens; experiment: Sensory evaluation was done at a concentration of 650 p.p.m. against other properties.; outline: as §2
Homo sapiens [6] = species on record: Homo sapiens; experiment: Sensory evaluation was done at a concentration of 650 p.p.m. against property of bitterness.; outline: as §2
Homo sapiens [7] = species on record: Homo sapiens; experiment: Sensory evaluation was done for sweetness at a concentration of 631 p.p.m. against compound potency calculated on a molar basis.; outline: as §1
Homo sapiens [8] = species on record: Homo sapiens; experiment: Sensory evaluation was done for sweetness at a concentration of 631 p.p.m. against sample intensity relative to 10% sucrose.; outline: as §1
Homo sapiens [9] = species on record: Homo sapiens; experiment: Sensory evaluation was done for sweetness at a concentration of 631 p.p.m. against compound potency calculated on weight basis.; outline: as §1
Homo sapiens [10] = species on record: Homo sapiens; experiment: Sensory evaluation was done at a concentration of 631 p.p.m. against property of bitterness.; outline: as §2
Homo sapiens [11] = species on record: Homo sapiens; experiment: Sensory evaluation was done at a concentration of 631 p.p.m. against property of sweetness.; outline: as §2
Homo sapiens [12] = species on record: Homo sapiens; experiment: Sensory evaluation was done at a concentration of 631 p.p.m. against other properties.; outline: as §2
Homo sapiens [13] = species on record: Homo sapiens; experiment: Sensory evaluation was done for sweetness at a concentration of 1000 p.p.m. against sample intensity relative to 10% sucrose.; outline: as §2
Homo sapiens [14] = species on record: Homo sapiens; experiment: Sensory evaluation was done at a concentration of 1000 p.p.m. against property of bitterness.; outline: as §2
Homo sapiens [15] = species on record: Homo sapiens; experiment: Sensory evaluation was done at a concentration of 1000 p.p.m. against property of sweetness.; outline: as §2
Homo sapiens [16] = species on record: Homo sapiens; experiment: Sensory evaluation was done for sweetness at a concentration of 1000 p.p.m. against compound potency calculated on a molar basis.
Outline: (§3)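 Solutions were tasted at about pH 7. Sweetness potency was expressed two ways: Pw, calculated on a weight basis, and Pm, calculated on a molar basis.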

Homo sapiens [17] = species on record: Homo sapiens; experiment: Sensory evaluation was done for sweetness at a concentration of 1000 p.p.m. against compound potency calculated on weight basis.; outline: as §3
Homo sapiens [18] = species on record: Homo sapiens; experiment: Sensory evaluation was done at a concentration of 1000 p.p.m. against other properties.; outline: as §2
Homo sapiens [19] = species on record: Homo sapiens; experiment: Sensory evaluation was done at a concentration of 3000 p.p.m. against other properties.
Outline: (§4)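 Sensory evaluation of the samples in solution at pH ~7, where carboxylic acids are ionized.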

Homo sapiens [20] = species on record: Homo sapiens; experiment: Sensory evaluation was done for sweetness at a concentration of 3000 p.p.m. against sample intensity relative to 10% sucrose.; outline: as §4
Homo sapiens [21] = species on record: Homo sapiens; experiment: Sensory evaluation was done at a concentration of 3000 p.p.m. against property of sweetness.; outline: as §4
Homo sapiens [22] = species on record: Homo sapiens; experiment: Sensory evaluation was done at a concentration of 3000 p.p.m. against property of bitterness.; outline: as §4
Homo sapiens [23] = species on record: Homo sapiens; experiment: Sensory evaluation was done for sweetness at a concentration of 3000 p.p.m. against compound potency calculated on a molar basis.; outline: as §4
Homo sapiens [24] = species on record: Homo sapiens; experiment: Sensory evaluation was done for sweetness at a concentration of 3000 p.p.m. against compound potency calculated on weight basis.; outline: as §4
Homo sapiens [25] = species on record: Homo sapiens; experiment: Sensory evaluation was done at a concentration of 550 p.p.m. against other properties.; outline: as §2
Homo sapiens [26] = species on record: Homo sapiens; experiment: Sensory evaluation was done at a concentration of 550 p.p.m. against property of bitterness.; outline: as §2
Homo sapiens [27] = species on record: Homo sapiens; experiment: Sensory evaluation was done for sweetness at a concentration of 550 p.p.m. against compound potency calculated on weight basis.; outline: as §1
Homo sapiens [28] = species on record: Homo sapiens; experiment: Sensory evaluation was done for sweetness at a concentration of 550 p.p.m. against sample intensity relative to 10% sucrose.; outline: as §1
Homo sapiens [29] = species on record: Homo sapiens; experiment: Sensory evaluation was done at a concentration of 550 p.p.m. against property of sweetness.; outline: as §2
Homo sapiens [30] = species on record: Homo sapiens; experiment: Sensory evaluation was done for sweetness at a concentration of 550 p.p.m. against compound potency calculated on a molar basis.; outline: as §1

## C=C1C[C@@]23CC[C@H]4[C@@](C)(CCC[C@@]4(C)C(=O)OCCCCS(=O)(=O)[O-])[C@@H]2CC[C@]1(O[C@@H]1O[C@@H](CO)[C@@H](O)[C@H](O)[C@@H]1O[C@@H]1O[C@@H](CO)[C@@H](O)[C@H](O)[C@@H]1O)C3.[Na+]
Homo sapiens [1]
  Ip: 0.8
Homo sapiens [2]
  Sensory evaluation: 79
Homo sapiens [3]
  Pm: 290
Homo sapiens [4]
  Pw: 120
Homo sapiens [5]
  Sensory evaluation: 4
Homo sapiens [6]
  Sensory evaluation: 17

## C=C1C[C@@]23CC[C@H]4[C@@](C)(CCC[C@@]4(C)C(=O)OCCC(S(=O)(=O)[O-])S(=O)(=O)[O-])[C@@H]2CC[C@]1(O[C@H]1O[C@H](CO)[C@@H](O)[C@H](O)[C@H]1O[C@@H]1O[C@H](CO)[C@@H](O)[C@H](O)[C@H]1O)C3.[Na+].[Na+]
Homo sapiens [7]
  Pm: 310
Homo sapiens [8]
  Ip: 0.8
Homo sapiens [9]
  Pw: 120
Homo sapiens [10]
  Sensory evaluation: 0
Homo sapiens [11]
  Sensory evaluation: 96
Homo sapiens [12]
  Sensory evaluation: 4

## CC1=CC(=O)NS(=O)(=O)O1 [ACESULFAME]
Homo sapiens [13]
  Ip: 1
Homo sapiens [14]
  Sensory evaluation: 16
Homo sapiens [15]
  Sensory evaluation: 83
Homo sapiens [16]
  Pm: 55
Homo sapiens [17]
  Pw: 100
Homo sapiens [18]
  Sensory evaluation: 1

## C=C1C[C@@]23CC[C@H]4[C@@](C)(CCC[C@@]4(C)C(=O)OCCCP(=O)([O-])O)[C@@H]2CC[C@]1(O[C@@H]1O[C@@H](CO)[C@@H](O)[C@H](O)[C@@H]1O[C@@H]1O[C@@H](CO)[C@@H](O)[C@H](O)[C@@H]1O)C3.[Na+]
Homo sapiens [1]
  Ip: 0.8
Homo sapiens [2]
  Sensory evaluation: 87
Homo sapiens [3]
  Pm: 280
Homo sapiens [4]
  Pw: 120
Homo sapiens [5]
  Sensory evaluation: 5
Homo sapiens [6]
  Sensory evaluation: 8

## C=C1C[C@@]23CC[C@H]4[C@@](C)(CCC[C@@]4(C)C(=O)OC(CCN)C(=O)O)[C@@H]2CC[C@]1(O[C@@H]1O[C@@H](CO)[C@@H](O)[C@H](O)[C@@H]1O[C@@H]1O[C@@H](CO)[C@@H](O)[C@H](O)[C@@H]1O)C3 (stereo partly drawn)
Homo sapiens [1]
  Ip: 1.1
Homo sapiens [2]
  Sensory evaluation: 79
Homo sapiens [3]
  Pm: 360
Homo sapiens [4]
  Pw: 170
Homo sapiens [5]
  Sensory evaluation: 3
Homo sapiens [6]
  Sensory evaluation: 18

## CC12CC[C@](C)(C(=O)O)CC1C1=CC(=O)[C@@H]3[C@@]4(C)CC[C@H](O[C@H]5O[C@H](C(=O)O)[C@@H](O)[C@H](O)[C@H]5O[C@@H]5O[C@H](C(=O)O)[C@@H](O)[C@H](O)[C@H]5O)C(C)(C)[C@@H]4CC[C@@]3(C)[C@]1(C)CC2.N (stereo partly drawn)
Homo sapiens [19]
  Sensory evaluation: 13
Homo sapiens [20]
  Ip: 1
Homo sapiens [21]
  Sensory evaluation: 84
Homo sapiens [22]
  Sensory evaluation: 3
Homo sapiens [23]
  Pm: 90
Homo sapiens [24]
  Pw: 33

## C=C1C[C@@]23CC[C@H]4[C@@](C)(CCC[C@@]4(C)C(=O)[O-])[C@@H]2CC[C@]1(O[C@@H]1O[C@@H](CO)[C@@H](O)[C@H](O)[C@@H]1O[C@@H]1O[C@@H](CO)[C@@H](O)[C@H](O)[C@@H]1O)C3.[Na+] [Steviolbioside]
Homo sapiens [13]
  Ip: 1
Homo sapiens [14]
  Sensory evaluation: 35
Homo sapiens [15]
  Sensory evaluation: 65
Homo sapiens [16]
  Pm: 190
Homo sapiens [17]
  Pw: 100
Homo sapiens [18]
  Sensory evaluation: 0

## C=C1C[C@@]23CC[C@H]4[C@@](C)(CCC[C@@]4(C)C(=O)OC(CCC(=O)[O-])C(=O)O)[C@@H]2CC[C@]1(O[C@@H]1O[C@@H](CO)[C@@H](O)[C@H](O)[C@@H]1O[C@@H]1O[C@@H](CO)[C@@H](O)[C@H](O)[C@@H]1O)C3.[Na+] (stereo partly drawn)
Homo sapiens [25]
  Sensory evaluation: 10
Homo sapiens [26]
  Sensory evaluation: 2
Homo sapiens [27]
  Pw: 160
Homo sapiens [28]
  Ip: 0.9
Homo sapiens [29]
  Sensory evaluation: 84
Homo sapiens [30]
  Pm: 380
